Reference: ChEMBL document CHEMBL5260851, “Iodinated Choline Transport-Targeted Tracers” (J Med Chem, 2020)
Each block holds one compound with its values, some of them ahead of it.

How the values were obtained:
[1] = Displacement of [3H]-choline from choline transporter in human PC-3 cells preincubated with [3H]-choline for 15 mins followed by compound addition and measured after 60 mins; type: cell-based
[2] = Cytotoxicity against human MRC5 cells; type: toxicity, cell-based
[3] = Cytotoxicity against human BJ cells; type: toxicity, cell-based
[4] = Stability in human liver microsomes assessed as parent compound remaining at 2 uM after 60 mins in presence of NADPH generating system by RF-MS analysis; type: ADME, Microsome; details: read-out: Stability
How it was run: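 Compound at 2 μM with human liver microsomes (0.5 mg·mL⁻¹) and an NADPH-generating system (NADP⁺, isocitrate dehydrogenase, isocitric acid, MgSO4) in 0.1 M phosphate buffer at 37 °C. Samples taken at 0, 15, 30 and 60 min, quenched with ACN–methanol (2:1), freeze-dried, and analysed by RapidFire-MS against an internal standard.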

[5] = Stability in human plasma assessed as parent compound remaining at 2 uM after 2 hrs by RF-MS analysis; type: ADME, cell-free; details: read-out: Stability
How it was run: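 Compound at 2 μM final (DMSO ≤0.1%) incubated in human plasma at 37 °C, sampled at 0, 15, 30, 60 and 120 min. Quenched with ACN–methanol (2:1) and measured by RapidFire-MS/MS (ESI+, MRM). The value is the percent of parent remaining.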

PC-3 [6] = test: Biodistribution in human PC-3 cells xenografted mouse measured after 3 hrs by SPECT method; type: ADME, organism-based; details: in vivo
How it was run: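 Mice carried subcutaneous PC-3 xenografts. Static whole-body SPECT scans of 30 min under 2% isoflurane were run at 1, 3 and 24 h p.i., then a 20 min double CT.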

[7] = Displacement of [3H]-choline from choline transporter in human U-87 MG cells preincubated with [3H]-choline for 15 mins followed by compound addition and measured after 60 mins; type: cell-based
How it was run: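 PC-3 cells were grown in F12 Ham with 10% FBS, 0.25% bicarbonate and pen/strep; U-87 MG cells in DMEM with 10% FBS, 0.1 mM NEAA and 1.0 mM pyruvate; both at 37 °C, 5% CO2, used at 70–90% confluence. [3H]choline was added in Tris uptake buffer (pH 7.4), then compound in triplicate over 10 concentrations; readout was radioactivity per g of protein (BCA), with IC50 from a sigmoidal fit.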

PC-3 [8] = test: Biodistribution in human PC-3 cells xenografted mouse measured after 3 hrs by PET method; type: ADME, organism-based; details: in vivo
How it was run: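 Mice carried subcutaneous PC-3 xenografts (5 × 10⁶ cells, right flank), with tumors at 100–300 mm³. [18F]fluorocholine 5–7 MBq was given retro-orbitally.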

- IC50 [1]: 197 µM
SMILES: C[N+]1(Cc2ccccc2I)CCCC(O)C1 (stereo not drawn)
- IC50 [2]: > 50 µM
- IC50 [3]: > 50 µM

- IC50 [1]: 0.14 µM
- remaining at 1 h, 2 µM [4]: 92%
- remaining at 2 h, 2 µM [5]: 89%
SMILES: C[N+](C)(CCO)CCCCCCOc1ccc(I)c([N+](=O)[O-])c1
- IC50 [2]: > 50 µM
- IC50 [3]: > 50 µM

- IC50 [1]: 53 µM
SMILES: COc1c(I)cc(CC[N+](C)(C)CCO)cc1I
- IC50 [2]: > 50 µM
- IC50 [3]: > 50 µM

- IC50 [1]: 24 µM
SMILES: COc1ccc(CC[N+](C)(C)CCO)cc1I
- IC50 [2]: > 50 µM
- IC50 [3]: > 50 µM

- IC50 [1]: 34 µM
SMILES: COc1ccc(CCC[N+](C)(C)CCO)cc1I
- IC50 [2]: > 50 µM
- IC50 [3]: > 50 µM

- IC50 [1]: 77 µM
- IC50 [7]: 77 µM
SMILES: CC[N+](CC)(CCO)Cc1ccc(I)cc1
- IC50 [2]: > 50 µM
- IC50 [3]: > 50 µM

- IC50 [1]: 16 µM
- IC50 [7]: 23 µM
SMILES: OCC[N+]1(Cc2ccc(I)cc2)CCCC1 [listing 1 of 2 here]

- IC50 [1]: 28 µM
- remaining at 1 h, 2 µM [4]: 90%
- remaining at 2 h, 2 µM [5]: 66%
- IC50 [7]: 8.8 µM
SMILES: OCC[N+]1(Cc2cccc(I)c2)CCCC1
- IC50 [2]: > 50 µM
- IC50 [3]: > 50 µM

- IC50 [1]: 11 µM
- remaining at 1 h, 2 µM [4]: 74%
- remaining at 2 h, 2 µM [5]: 81%
- IC50 [7]: 3.3 µM
SMILES: OCC[N+]1(Cc2ccc(I)cc2)CCCC1 [listing 2 of 2 here]
- IC50 [2]: > 50 µM
- IC50 [3]: > 50 µM

- IC50 [1]: 4.7 µM
- remaining at 1 h, 2 µM [4]: 78%
- remaining at 2 h, 2 µM [5]: 81%
SMILES: OCC[N+]1(CCOc2ccccc2I)CCCC1
- IC50 [2]: > 50 µM
- IC50 [3]: > 50 µM

- IC50 [1]: 908 µM
SMILES: OCCN1CC[N+](CCO)(Cc2ccccc2I)CC1
- IC50 [2]: > 50 µM
- IC50 [3]: > 50 µM

- IC50 [1]: 43 µM
SMILES: OCC[N+]1(Cc2ccccc2I)CCOCC1
- IC50 [2]: > 50 µM
- IC50 [3]: > 50 µM

- IC50 [1]: 30 µM
SMILES: C[N+](C)(CCCCO)CCc1ccc(I)s1
- IC50 [2]: > 50 µM
- IC50 [3]: > 50 µM

- IC50 [1]: 8.1 µM
- remaining at 1 h, 2 µM [4]: 100%
- remaining at 2 h, 2 µM [5]: 85%
- IC50 [7]: 4.3 µM
SMILES: CC[N+](CC)(CCO)Cc1ccccc1I
- IC50 [2]: > 50 µM
- IC50 [3]: > 50 µM

- IC50 [1]: 8.6 µM
SMILES: C[N+](C)(CCO)CCc1ccc(I)cc1
- IC50 [2]: > 50 µM
- IC50 [3]: > 50 µM

- IC50 [1]: 1.1 µM
SMILES: C[N+](C)(CCCO)CCc1ccc(I)s1
- IC50 [2]: > 50 µM
- IC50 [3]: > 50 µM

- IC50 [1]: 18 µM
SMILES: OCC[N+]1(CCOc2ccc(I)cc2)CCCC1
- IC50 [2]: > 50 µM
- IC50 [3]: > 50 µM

- IC50 [1]: 216 µM
SMILES: C[N+](C)(CCO)Cc1ccccc1I
- IC50 [2]: > 50 µM
- IC50 [3]: > 50 µM

- IC50 [1]: 0.45 µM
- remaining at 1 h, 2 µM [4]: 86%
- remaining at 2 h, 2 µM [5]: 89%
SMILES: C[N+](C)(CCO)CCc1ccc(I)s1
- IC50 [2]: > 50 µM
- IC50 [3]: > 50 µM

- IC50 [1]: 18 µM
SMILES: OCC[N+]1(CCCCC#CI)CCCC1
- IC50 [2]: > 50 µM
- IC50 [3]: > 50 µM

- IC50 [1]: 1.2 µM
- remaining at 1 h, 2 µM [4]: 100%
- remaining at 2 h, 2 µM [5]: 80%
- IC50 [7]: 0.78 µM
SMILES: C[N+](C)(CCO)CCc1cccc(I)c1
- IC50 [2]: > 50 µM
- IC50 [3]: > 50 µM

- Drug uptake (PC-3 [8]): Not Active
SMILES: C[N+](C)(C[18F])CCO.[Cl-]

- IC50 [1]: 273 µM
SMILES: OCC[N+]1(Cc2ccc(I)cc2)CCOCC1
- IC50 [2]: > 50 µM
- IC50 [3]: > 50 µM

- IC50 [1]: 217 µM
SMILES: OCC[N+]1(Cc2ccccc2I)CCCCC1
- IC50 [2]: > 50 µM
- IC50 [3]: > 50 µM

- IC50 [1]: 20 µM
SMILES: C[N+](C)(CF)CCO

- IC50 [1]: 1.4 µM
- remaining at 1 h, 2 µM [4]: 86%
- remaining at 2 h, 2 µM [5]: 86%
SMILES: C[N+](C)(CCO)CCCCCCOc1cccnc1I
- IC50 [2]: > 50 µM
- IC50 [3]: > 50 µM

- IC50 [1]: 0.044 µM
- remaining at 1 h, 2 µM [4]: 85%
- remaining at 2 h, 2 µM [5]: 83%
SMILES: C[N+](C)(CCO)CCCCCCOc1cccc(I)c1
- IC50 [2]: > 50 µM
- IC50 [3]: > 50 µM

- IC50 [1]: 22 µM
SMILES: C[N+](C)(CCO)CCOc1cccc(I)c1
- IC50 [2]: > 50 µM
- IC50 [3]: > 50 µM

- IC50 [1]: 4.7 µM
SMILES: C[N+](C)(C)CCO [CHOLINE]

Further lines, the compound ahead of its results:

SMILES: C[N+]1(C)CCOC(O)(c2ccc(-c3ccc(C4(O)C[N+](C)(C)CCO4)cc3)cc2)C1 (stereo not drawn)
- IC50 [1]: 36 µM

SMILES: C[N+](C)(CCO)CCCCOc1ccccc1I
- IC50 [1]: 11 µM
- remaining at 1 h, 2 µM [4]: 54%
- IC50 [2]: > 50 µM
- IC50 [3]: > 50 µM
- remaining at 2 h, 2 µM [5]: 91%

SMILES: Cc1ccc(OCCCC[N+](C)(C)CCO)c(I)n1
- IC50 [1]: 18 µM
- IC50 [2]: > 50 µM
- IC50 [3]: > 50 µM

SMILES: C[N+](C)(CCO)CCCCCCOc1cccc([123I])c1.[Br-]
- Drug uptake (PC-3 [6]): Not Active

SMILES: OC1C[N+]2(Cc3ccccc3I)CCC1CC2 (stereo not drawn)
- IC50 [1]: 160 µM
- IC50 [2]: > 50 µM
- IC50 [3]: > 50 µM

SMILES: C[N+](C)(CCO)CCCCOc1ccc(-c2ccccc2)cc1I
- IC50 [1]: 1.3 µM
- remaining at 1 h, 2 µM [4]: 89%
- remaining at 2 h, 2 µM [5]: 90%

SMILES: COc1ccc(CC[N+]23CCC(CC2)C(O)C3)cc1I (stereo not drawn)
- IC50 [1]: 115 µM
- IC50 [2]: > 50 µM
- IC50 [3]: > 50 µM

SMILES: C[N+](C)(CCO)CCOc1ccccc1I
- IC50 [1]: 25 µM
- IC50 [2]: > 50 µM
- IC50 [3]: > 50 µM

SMILES: OCC[N+]1(CCCCOc2ccccc2I)CCCC1
- IC50 [1]: 5.1 µM
- remaining at 1 h, 2 µM [4]: 70%
- IC50 [2]: > 50 µM
- IC50 [3]: > 50 µM
- remaining at 2 h, 2 µM [5]: 91%

SMILES: C[N+]1(CCc2ccc(I)cc2)CCCC(O)C1 (stereo not drawn)
- IC50 [1]: 106 µM
- IC50 [2]: > 50 µM
- IC50 [3]: > 50 µM

SMILES: OCC[N+]1(CCOc2cccc(I)c2)CCCC1
- IC50 [1]: 15 µM
- IC50 [2]: > 50 µM
- IC50 [3]: > 50 µM

SMILES: C[N+](C)(CCO)CCOc1ccc(I)cc1
- IC50 [1]: 23 µM
- IC50 [2]: > 50 µM
- IC50 [3]: > 50 µM

SMILES: OCC[N+]1(CCCCCCOc2cccc(I)c2)CCCC1
- IC50 [1]: 0.91 µM
- remaining at 1 h, 2 µM [4]: 79%
- IC50 [2]: > 50 µM
- IC50 [3]: > 50 µM
- remaining at 2 h, 2 µM [5]: 91%

SMILES: C[N+](C)(CCO)Cc1ccc(I)cc1
- IC50 [1]: 130 µM
- IC50 [2]: > 50 µM
- IC50 [3]: > 50 µM
- IC50 [7]: 129 µM

SMILES: CS(=O)(=O)[O-].OCC[N+]1(Cc2cccc([123I])c2)CCCC1
- Drug uptake (PC-3 [6]): Not Active

SMILES: CCCCCCCCCCOc1ccc(CCC[N+](C)(C)CCO)cc1I
- IC50 [1]: 2.1 µM
- remaining at 1 h, 2 µM [4]: 82%
- remaining at 2 h, 2 µM [5]: 85%
- IC50 [7]: 1.7 µM

SMILES: OC1C[N+]2(CCc3ccc(I)cc3)CCC1CC2 (stereo not drawn)
- IC50 [1]: 75 µM
- IC50 [2]: > 50 µM
- IC50 [3]: > 50 µM

SMILES: CCCCCCOc1ccc(CCC[N+](C)(C)CCO)cc1I
- IC50 [1]: 0.41 µM
- remaining at 1 h, 2 µM [4]: 93%
- remaining at 2 h, 2 µM [5]: 60%
- IC50 [7]: 2.1 µM

SMILES: C[N+](C)(CCO)CCCCC#CI
- IC50 [1]: 36 µM
- IC50 [2]: > 50 µM
- IC50 [3]: > 50 µM

SMILES: OCC[N+]1(CCc2ccc(I)s2)CCCC1
- IC50 [1]: 10 µM
- remaining at 1 h, 2 µM [4]: 86%
- IC50 [2]: > 50 µM
- IC50 [3]: > 50 µM
- remaining at 2 h, 2 µM [5]: 86%

SMILES: OCC[N+]1(CCc2ccc(I)cc2)CCCC1
- IC50 [1]: 19 µM
- remaining at 1 h, 2 µM [4]: 96%
- IC50 [2]: > 50 µM
- IC50 [3]: > 50 µM
- remaining at 2 h, 2 µM [5]: 98%
- IC50 [7]: 29 µM

SMILES: C[N+](C)(CCO)CCCC#CI
- IC50 [1]: 3 µM
- remaining at 1 h, 2 µM [4]: 95%
- IC50 [2]: > 50 µM
- IC50 [3]: > 50 µM
- remaining at 2 h, 2 µM [5]: 89%

SMILES: C[N+](C)(CCO)Cc1cccc(I)c1
- IC50 [1]: 133 µM
- IC50 [2]: > 50 µM
- IC50 [3]: > 50 µM
- IC50 [7]: 25 µM
